Laboratory results taken from ChEMBL document CHEMBL4007452, “Discovery of an Orally Selective Inhibitor of Signal Transducer and Activator of Transcription 3 Using Advanced Multiple Ligand Simultaneous Docking” (J Med Chem, 2017).
Activity calls are given as the source filed them. No cut-off for these calls is given here.

Experiments:
[1] = target: T1, Signal transducer and activator of transcription 3 (Homo sapiens, UniProt P40763); conditions: 2.5 to 5 uM
CCRF S-180 = test: Anticancer activity against […] cells xenografted in BALB/c nude mouse assessed as reduction in tumor weight at 5 mg/kg, po measured after 21 days relative to vehicle control; type: functional; parameters: scale not given: the % may be the effect or the level left
Summary of the method: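 Male mice, 4 weeks old, given s.c. flank S180 mouse sarcoma cells (3 x 10^6). From day 2, 10 mice per group received saline vehicle, oral drug at 5 mg/kg, or i.p. drug at 1 mg/kg, each dissolved in saline. Therapy ran 21 days; tumor weight and body weight were recorded.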

[2] = AUC (0 to infinity) in Sprague-Dawley rat plasma at 1 mg/kg, iv measured after 24 hrs by UPLC analysis; type: ADME, organism-based; parameters: dose 1 mg/kg, time infinity, route intravenous
Summary of the method: (§1)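 Rat plasma sampled from 2 min to 24 h after a single i.v. (1 mg/kg) or p.o. (10 mg/kg) dose. Parameters were derived from the concentration-time profiles. The bioanalytical method was validated to FDA guidelines for selectivity, linearity, LLOQ, accuracy, precision, recovery, matrix effect and stability.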

[3] = target: T1, Signal transducer and activator of transcription 3; conditions: 2.5 to 5 uM; remark: listed apart in the source
U2OS = test: Antiproliferative activity against human U2OS cells after 24 hrs by MTT assay; type: functional, cell-based
Summary of the method: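 Cells were seeded at 3000 per well and incubated 24 h at 37 °C. Compounds were added in triplicate with 10% FBS: 0.1-10 or 0.1-20 µM for cancer lines, 3.125-400 µM for MCF-10A. Viability was read by MTT absorbance at 595 nm, with IC50 fitted from the curves. DMSO stocks were 20 mM.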

[4] = target: T2, Signal transducer and activator of transcription 5B (Homo sapiens) (UniProt P51692); test: Binding affinity to STAT5B (unknown origin) after 30 mins by fluorescence polarization assay
T2 sequence (whole entry): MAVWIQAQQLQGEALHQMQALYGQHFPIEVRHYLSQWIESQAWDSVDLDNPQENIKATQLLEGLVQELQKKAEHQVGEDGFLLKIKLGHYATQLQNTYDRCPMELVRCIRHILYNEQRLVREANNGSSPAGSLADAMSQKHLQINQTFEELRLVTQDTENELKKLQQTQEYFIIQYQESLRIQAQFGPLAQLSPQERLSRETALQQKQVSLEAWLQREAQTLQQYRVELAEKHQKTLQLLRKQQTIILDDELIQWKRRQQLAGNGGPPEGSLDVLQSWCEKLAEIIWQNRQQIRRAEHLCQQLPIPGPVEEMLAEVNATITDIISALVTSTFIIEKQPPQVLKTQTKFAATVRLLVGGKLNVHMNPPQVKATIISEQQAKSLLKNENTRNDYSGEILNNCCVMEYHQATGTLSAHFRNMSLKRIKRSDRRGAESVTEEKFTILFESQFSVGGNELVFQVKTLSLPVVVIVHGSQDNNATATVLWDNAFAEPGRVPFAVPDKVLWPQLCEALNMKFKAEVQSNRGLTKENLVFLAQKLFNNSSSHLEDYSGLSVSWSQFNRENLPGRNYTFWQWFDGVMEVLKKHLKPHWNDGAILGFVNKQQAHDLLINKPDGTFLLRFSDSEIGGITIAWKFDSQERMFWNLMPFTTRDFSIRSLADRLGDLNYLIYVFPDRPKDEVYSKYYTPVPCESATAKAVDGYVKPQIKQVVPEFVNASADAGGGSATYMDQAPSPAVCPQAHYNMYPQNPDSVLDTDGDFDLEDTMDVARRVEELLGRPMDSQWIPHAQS
Summary of the method: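 A competitive fluorescence polarization assay measured displacement of fluorescent phosphopeptide from the SH2 domain of purchased STAT1 or STAT5 protein, using the corresponding peptides.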

Rattus norvegicus = test: AUMC (0 to t) in Sprague-Dawley rat plasma at 10 mg/kg, po measured after 24 hrs by UPLC analysis; type: ADME, organism-based; conditions: in vivo
Summary of the method: as §1

[5] = target: T3, Signal transducer and activator of transcription 1-alpha/beta (Homo sapiens) (UniProt P42224); test: Inhibition of STAT1 in human MDA-MB-231 cells assessed as reduction in IFN-gamma-induced STAT1-STAT1 DNA binding activity at 2.5 to 10 uM preincubated for 2 hrs followed by IFN-gamma stimulation measured after 30 mins by EMSA; type: cell-based
T3 sequence (whole entry): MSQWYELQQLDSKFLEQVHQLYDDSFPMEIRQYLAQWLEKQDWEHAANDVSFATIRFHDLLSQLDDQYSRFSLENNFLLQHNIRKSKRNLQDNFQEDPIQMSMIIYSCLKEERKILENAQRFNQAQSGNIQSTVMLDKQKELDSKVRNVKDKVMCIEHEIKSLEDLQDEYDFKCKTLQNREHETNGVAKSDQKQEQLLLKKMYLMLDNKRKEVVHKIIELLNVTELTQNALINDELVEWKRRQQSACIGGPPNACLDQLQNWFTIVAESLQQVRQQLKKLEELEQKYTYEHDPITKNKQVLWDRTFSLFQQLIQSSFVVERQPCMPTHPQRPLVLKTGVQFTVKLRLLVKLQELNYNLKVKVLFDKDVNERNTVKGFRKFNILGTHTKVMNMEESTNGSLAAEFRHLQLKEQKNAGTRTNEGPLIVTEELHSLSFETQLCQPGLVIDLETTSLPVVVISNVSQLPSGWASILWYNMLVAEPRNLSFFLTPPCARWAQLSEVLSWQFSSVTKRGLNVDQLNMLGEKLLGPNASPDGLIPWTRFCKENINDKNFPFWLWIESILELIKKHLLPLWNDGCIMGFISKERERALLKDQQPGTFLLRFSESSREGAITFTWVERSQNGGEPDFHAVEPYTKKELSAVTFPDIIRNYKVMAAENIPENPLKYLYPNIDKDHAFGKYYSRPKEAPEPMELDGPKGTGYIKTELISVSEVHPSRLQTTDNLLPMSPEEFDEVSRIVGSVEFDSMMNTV
Summary of the method: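 Serum-starved MDA-MB-231 cells were preincubated with compound, stimulated with IFN-γ 50 ng/mL, and then nuclear extracts were taken for EMSA with biotin-labeled probe.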

Mus musculus = test: Toxicity in BALB/c nude mouse xenografted with human MDA-MB-231 cells assessed as reduction in body weight at 2.5 to 10 mg/kg, po qd administered for 32 days; type: organism-based; conditions: in vivo, 768 h
Summary of the method: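 MDA-MB-231 cells (5 x 10^6) were implanted s.c. in the flank of 6-week-old female athymic BALB/c nude mice. Oral dosing started at a tumor volume of about 100 mm3, with 8 mice per group and a saline vehicle control. […] Body weight was tracked over the 32-day treatment.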

[6] = target: T1, Signal transducer and activator of transcription 3; test: Displacement of 5-FAM-SpYLPQTV from STAT3 (unknown origin) at pY705 site after 30 mins by fluorescence polarization assay
[7] = Clearance in Sprague-Dawley rat plasma at 10 mg/kg, po measured after 24 hrs by UPLC analysis; type: ADME, organism-based
Summary of the method: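 Parameters were derived from the concentration-time profiles. The bioanalytical method was validated to FDA guidelines for selectivity, linearity, LLOQ, accuracy, precision, recovery, matrix effect and stability.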

T1 sequence (P40763 whole entry): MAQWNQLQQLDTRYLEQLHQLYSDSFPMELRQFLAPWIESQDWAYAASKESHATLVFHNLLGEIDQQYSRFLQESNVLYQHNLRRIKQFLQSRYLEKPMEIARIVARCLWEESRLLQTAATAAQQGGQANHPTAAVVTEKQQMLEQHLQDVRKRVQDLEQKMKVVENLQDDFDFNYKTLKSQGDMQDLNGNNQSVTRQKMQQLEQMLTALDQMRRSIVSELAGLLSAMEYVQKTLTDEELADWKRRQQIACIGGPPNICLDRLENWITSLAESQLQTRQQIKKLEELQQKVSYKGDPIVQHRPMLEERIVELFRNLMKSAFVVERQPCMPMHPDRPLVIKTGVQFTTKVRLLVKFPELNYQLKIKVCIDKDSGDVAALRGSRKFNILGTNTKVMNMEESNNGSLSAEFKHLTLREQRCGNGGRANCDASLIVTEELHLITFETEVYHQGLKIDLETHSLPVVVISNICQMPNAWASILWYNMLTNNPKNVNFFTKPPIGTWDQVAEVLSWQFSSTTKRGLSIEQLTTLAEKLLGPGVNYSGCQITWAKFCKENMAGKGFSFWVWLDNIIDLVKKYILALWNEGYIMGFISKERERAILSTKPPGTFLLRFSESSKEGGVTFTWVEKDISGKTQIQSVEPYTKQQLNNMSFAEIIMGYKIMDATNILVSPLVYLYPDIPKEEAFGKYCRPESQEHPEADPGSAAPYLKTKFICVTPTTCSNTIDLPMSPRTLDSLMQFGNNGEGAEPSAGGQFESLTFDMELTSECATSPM

NS(=O)(=O)c1cccc2c1C(=O)C=C(Nc1ccccc1N1CCNCC1)C2=O
inhibition [1]: Active
Activity (CCRF S-180): 72.74%
AUC(0-inf) [2]: 199 ng·h/mL
inhibition [3]: Active
IC50 (U2OS): 1500 nM
Activity [4]: inactive
AUMCt (Rattus norvegicus): 1622.6 hr2.ng/ml
inhibition [5]: inactive
Activity (Mus musculus): Non-Toxic
Ki [6]: 440 nM
CL/F [7]: 196 mL/min/kg
